Structures can show the parent of a compound that is named as a salt.
Key:
[1] = Selectivity as the ratio of pA2 value against alpha 1 receptor to that of alpha-2 receptor.
Method in brief: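 Ratio computed as the antilog of the α1 pA2 minus the α2 pA2. The α1 pA2 came from rat epididymal vas deferens against norepinephrine, and the α2 pA2 from field-stimulated prostatic vas deferens against clonidine.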

Rattus norvegicus = species: Rattus norvegicus; assay: (§1) Alpha-2-adrenoceptor blocking activity was determined by antagonism of clonidine induced depression of the twitch responses of the field stimulated prostatic portion of the vas deferens and the potency was expressed as pA2.; type: functional; settings: read-out: pA2 (converted)
[2] = target: T1, Adrenergic receptor alpha-1 (Rattus norvegicus, UniProt P15823+P23944+P43140); assay: Alpha-1-Adrenoceptor blocking activity as antagonism of (-)-norepinephrine induced contractions of epididymal vas deferens; type: functional, tissue-based
T1 sequence (P15823 whole entry): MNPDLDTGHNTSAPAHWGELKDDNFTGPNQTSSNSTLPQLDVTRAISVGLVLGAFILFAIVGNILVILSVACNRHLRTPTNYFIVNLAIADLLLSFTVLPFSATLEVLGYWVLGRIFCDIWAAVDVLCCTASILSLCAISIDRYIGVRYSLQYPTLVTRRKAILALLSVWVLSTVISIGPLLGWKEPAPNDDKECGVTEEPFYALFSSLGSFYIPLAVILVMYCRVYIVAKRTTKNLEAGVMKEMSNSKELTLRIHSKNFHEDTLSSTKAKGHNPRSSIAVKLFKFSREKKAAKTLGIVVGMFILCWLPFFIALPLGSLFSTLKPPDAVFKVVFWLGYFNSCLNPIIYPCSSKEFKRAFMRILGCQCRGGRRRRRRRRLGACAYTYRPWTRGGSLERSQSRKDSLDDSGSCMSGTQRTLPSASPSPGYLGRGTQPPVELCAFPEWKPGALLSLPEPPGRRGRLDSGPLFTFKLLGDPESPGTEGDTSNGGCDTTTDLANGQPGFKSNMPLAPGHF
T1 sequence (P23944 whole entry): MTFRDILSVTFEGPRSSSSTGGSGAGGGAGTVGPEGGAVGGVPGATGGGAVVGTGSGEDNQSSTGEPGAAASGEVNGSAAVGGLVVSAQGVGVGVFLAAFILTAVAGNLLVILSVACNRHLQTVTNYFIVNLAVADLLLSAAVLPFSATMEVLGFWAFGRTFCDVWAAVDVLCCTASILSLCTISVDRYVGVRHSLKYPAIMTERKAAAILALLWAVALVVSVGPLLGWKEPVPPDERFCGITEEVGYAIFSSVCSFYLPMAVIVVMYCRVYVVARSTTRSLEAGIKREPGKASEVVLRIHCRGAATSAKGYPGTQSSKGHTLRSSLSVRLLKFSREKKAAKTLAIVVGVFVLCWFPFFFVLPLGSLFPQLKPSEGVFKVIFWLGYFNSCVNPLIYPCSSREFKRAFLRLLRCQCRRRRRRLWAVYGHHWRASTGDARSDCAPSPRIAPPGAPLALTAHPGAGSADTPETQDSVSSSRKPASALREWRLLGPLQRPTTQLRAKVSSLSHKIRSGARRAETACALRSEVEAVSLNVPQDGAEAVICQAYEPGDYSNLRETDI
T1 sequence (P43140 whole entry): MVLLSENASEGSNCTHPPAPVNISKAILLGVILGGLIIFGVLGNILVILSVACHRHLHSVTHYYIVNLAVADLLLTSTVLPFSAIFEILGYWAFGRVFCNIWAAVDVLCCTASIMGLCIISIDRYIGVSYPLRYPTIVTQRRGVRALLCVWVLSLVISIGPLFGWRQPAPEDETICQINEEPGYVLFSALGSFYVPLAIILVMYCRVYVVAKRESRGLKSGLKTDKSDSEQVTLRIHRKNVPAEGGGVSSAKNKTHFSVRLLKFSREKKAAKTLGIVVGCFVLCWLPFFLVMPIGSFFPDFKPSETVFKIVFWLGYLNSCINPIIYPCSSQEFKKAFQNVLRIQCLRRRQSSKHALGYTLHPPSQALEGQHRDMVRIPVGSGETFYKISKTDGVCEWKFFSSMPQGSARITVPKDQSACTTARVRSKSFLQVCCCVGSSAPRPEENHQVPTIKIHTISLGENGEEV

[3] = target: T1, Adrenergic receptor alpha-1; assay: Alpha-1 adrenergic receptor blocking activity was assessed by antagonism of (-)-norepinephrine induced contractions of the epididymal portion of the vas deferens and the potency was expressed as pA2.; type: functional, tissue-based
Method in brief: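 Male albino rat (175–200 g) epididymal vas deferens, 14 mm, in Krebs at 37 °C gassed 95% O2–5% CO2, 0.4 g load, with propranolol 1 μM, cocaine 10 μM, deoxycorticosterone acetate 40 μM. ≥1 h equilibration. Cumulative norepinephrine curves: second as control, third after 30 min antagonist. Time-matched untreated tissues. Schild pA2 from EC50 dose ratios, three antagonist concentrations, n≥5 each.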

[4] = target: T2, Adrenergic receptor alpha-2 (Rattus norvegicus, UniProt P22086+P19328+P22909); assay: as §1; type: functional, tissue-based
T2 sequence (P22086 whole entry): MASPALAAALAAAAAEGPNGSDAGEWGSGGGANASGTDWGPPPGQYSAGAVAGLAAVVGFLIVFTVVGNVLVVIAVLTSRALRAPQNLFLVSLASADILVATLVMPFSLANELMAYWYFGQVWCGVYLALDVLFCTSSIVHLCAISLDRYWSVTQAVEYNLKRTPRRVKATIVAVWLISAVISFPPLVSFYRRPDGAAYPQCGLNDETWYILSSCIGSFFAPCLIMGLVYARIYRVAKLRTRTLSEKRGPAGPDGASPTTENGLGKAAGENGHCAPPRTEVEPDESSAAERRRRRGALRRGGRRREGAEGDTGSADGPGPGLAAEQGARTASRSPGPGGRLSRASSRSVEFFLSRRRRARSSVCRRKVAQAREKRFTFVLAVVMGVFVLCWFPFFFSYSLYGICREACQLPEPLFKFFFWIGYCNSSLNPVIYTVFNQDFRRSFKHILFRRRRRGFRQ
T2 sequence (P19328 whole entry): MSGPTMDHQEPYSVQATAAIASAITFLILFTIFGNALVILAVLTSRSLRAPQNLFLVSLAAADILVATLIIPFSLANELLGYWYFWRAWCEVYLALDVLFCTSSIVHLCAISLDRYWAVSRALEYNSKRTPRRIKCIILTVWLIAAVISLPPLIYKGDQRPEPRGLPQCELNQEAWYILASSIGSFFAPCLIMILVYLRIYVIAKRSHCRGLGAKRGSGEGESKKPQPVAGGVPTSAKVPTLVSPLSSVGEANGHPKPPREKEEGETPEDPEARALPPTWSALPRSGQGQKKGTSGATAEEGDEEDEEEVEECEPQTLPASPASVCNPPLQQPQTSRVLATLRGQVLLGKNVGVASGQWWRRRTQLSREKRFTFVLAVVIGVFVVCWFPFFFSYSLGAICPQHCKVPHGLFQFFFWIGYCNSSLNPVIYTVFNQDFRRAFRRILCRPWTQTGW
T2 sequence (P22909 whole entry): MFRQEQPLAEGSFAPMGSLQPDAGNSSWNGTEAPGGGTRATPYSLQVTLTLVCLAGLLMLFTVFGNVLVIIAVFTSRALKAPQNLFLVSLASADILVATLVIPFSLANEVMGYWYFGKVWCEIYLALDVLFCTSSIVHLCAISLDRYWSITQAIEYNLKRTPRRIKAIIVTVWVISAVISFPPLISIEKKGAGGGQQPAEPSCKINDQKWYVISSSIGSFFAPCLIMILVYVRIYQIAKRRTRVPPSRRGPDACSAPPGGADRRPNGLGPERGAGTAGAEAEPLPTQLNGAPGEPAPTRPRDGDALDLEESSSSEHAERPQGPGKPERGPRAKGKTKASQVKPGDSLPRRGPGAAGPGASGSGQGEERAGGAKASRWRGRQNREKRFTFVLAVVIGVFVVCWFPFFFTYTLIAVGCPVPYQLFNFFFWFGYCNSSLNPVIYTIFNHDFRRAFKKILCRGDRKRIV
Method in brief: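 Field stimulation 0.1 Hz, 3-ms pulses, 10–35 V. Propranolol, cocaine and deoxycorticosterone present. After 1 h, one tissue was given antagonist for 30 min and the contralateral tissue served as control. Clonidine curves for 50% twitch inhibition gave dose ratios. Three concentrations (two if limited above 30 μM), n≥5; Schild or van Rossum pA2.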

COc1cccc(OC)c1OCCNCC1COc2ccccc2O1 (stereo unspecified) [2- (2,6-DIMETHOXYPHENOXYETHYL)AMINOMETHYL-1,4-BENZODIOXANE HYDROCHLORIDE (WB 4101)]
Selectivity ratio [1]: 347 | Kb (Rattus norvegicus): 513 nM

COc1cc2nc(NCCNC(=O)c3ccco3)nc(N)c2cc1OC.Cl
pA2 [2]: 8.81 | Selectivity ratio [1]: 3890 | Kb (Rattus norvegicus): 6030 nM

Cl.O=C(NCCNCC1COc2ccccc2O1)c1ccco1 (stereo unspecified)
pA2 [2]: 7.19 | Selectivity ratio [1]: 22 | Kb (Rattus norvegicus): 1410 nM

Cl.O=C(c1ccco1)N1CCN(CC2COc3ccccc3O2)CC1 (stereo unspecified)
Selectivity ratio [1]: 0.59 | pA2 [3]: 6.05 | Kb (Rattus norvegicus): 525 nM

COc1cc2nc(NCCOc3c(OC)cccc3OC)nc(N)c2cc1OC.Cl
pA2 [2]: 7.88 | Selectivity ratio [1]: 87 | Kb (Rattus norvegicus): 1150 nM

COc1cc2nc(N(C)CCN(C)C(=O)c3ccco3)nc(N)c2cc1OC.Cl
pA2 [2]: 7.18 | Selectivity ratio [1]: 65 | Kb (Rattus norvegicus): 4270 nM

COc1cc2nc(N(C)CCOc3c(OC)cccc3OC)nc(N)c2cc1OC.Cl
pA2 [2]: 7.86 | Selectivity ratio [1]: 89 | pA2 [4]: 5.91

COc1cccc(OC)c1OCCN1CCN(C(=O)c2ccco2)CC1.Cl
pA2 [2]: 6.45 | Selectivity ratio [1]: 55 | Kb (Rattus norvegicus): 19500 nM

COc1cc2nc(NCC3COc4ccccc4O3)nc(N)c2cc1OC.Cl (stereo unspecified)
pA2 [2]: 7.22 | Selectivity ratio [1]: 11 | Kb (Rattus norvegicus): 676 nM

From ChEMBL document CHEMBL1123052, “Structure-activity relationships for prazosin and WB 4101 analogues as alpha 1-adrenoreceptor antagonists” (J Med Chem, 1985)
